p97 ATPase inh – inhibitors of human p97 ATPase, primary screen, biochemical; 0.42% of 220,000 active; recombinant p97 ATPase, Kinase-Glo ATP luminescence, 3 h; inhibition, % at 8 µM; AID 1481, 2009; Transitional endoplasmic reticulum ATPase (Homo sapiens), P55072; in the data active means inhibition above about 15%
RBBP9 inhibitor – human RBBP9 inhibitors, primary screen, biochemical, fluorescence polarization, FP-Rh probe, HTS | Serine hydrolase RBBP9 (Homo sapiens), O75884 | recombinant RBBP9 | inhibition, % at 7.94 µM | 0.2% of 220,000 active | AID 1515, 2009;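 active means inhibition above the campaign mean of all tested compounds plus 3 SD, cut at about 14% in these data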
Target sequence (O75884 whole entry, looked up): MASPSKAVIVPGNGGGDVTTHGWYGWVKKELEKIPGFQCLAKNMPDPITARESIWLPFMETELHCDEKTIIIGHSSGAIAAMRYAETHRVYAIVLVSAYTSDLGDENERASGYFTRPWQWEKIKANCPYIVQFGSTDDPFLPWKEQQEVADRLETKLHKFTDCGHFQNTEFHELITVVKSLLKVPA
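Test system: recombinant human RBBP9. Quantity: 2.5 µM RBBP9 dispensing solution, before mixing. Detection: FP readout at 525/598 nm. Reagent: Serine-hydrolase probe FP-Rh, 375 nM pre-mixing. Measure: % inhibition. Control set: DMSO-treated enzyme wells and wells lacking RBBP9. Buffer or medium: Tris-NaCl-Pluronic buffer, pH 8.0. Times: preincubation 30 min plus labeling 45 min at 25 °C.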
TNF death inh – inhibitors of TNF-alpha triggered necroptosis, primary screen, cell-based, Jurkat FADD-/-, single concentration; activation (protection from cell death), % at 10 µM; AID 463075, 2010; 0.068% of 220,000 active; Jurkat FADD-/- TNF necroptosis rescue, ATP luminescence, 24 h; 0 = TNF only, 100 = no-TNF cells;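 active means activation, meaning protection from cell death, of at least 50% relative to plate controls; inactive means activation below 50%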;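 further: necroptosis triggered by 40 ng/mL TNF-alpha added together with compound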
Wee1 degr inh – Wee1 degradation inhibitors, primary screen, cell-based, HeLa, Wee1K328M-luciferase, luminescence | Wee1-like protein kinase (Homo sapiens), P30291 | HeLa Luc-Wee1K328M stability; 100% = proteasome inhibitor MG132 effect | reporter increase, % at 5 µM | 1.2% of 220,000 active | AID 1321, 2008;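 active means activation above the mean of all tested compounds plus 3 SD, set per screening run, cut at about 8.8% in these data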;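 further: cells exposed to compound for 20 h before luminescence read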
L929 necroptosis – inhibitors of zVAD-triggered necroptosis, primary screen, L929 cells; 0.38% of 220,000 active; viability rescue, % at 10 µM; L929 zVAD necroptosis rescue, ATP luminescence, 24 h; with zVAD 60 µM;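 active means activation, scaled between plate controls, above about 75%, limit read from the data; inactive means activation under that limit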
M18AAP inhibitor – PfM18AAP inhibitors, malaria aminopeptidase, primary screen, biochemical, QFRET, recombinant enzyme | 1.2% of 290,000 active | inhibition, % at 7.35 µM | M18 aspartyl aminopeptidase (Plasmodium falciparum 3D7) | H-Glu-NHMec fluorogenic cleavage;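 active means inhibition above the campaign mean inhibition over all tested compounds plus 3 SD, cut at about 28% in these data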
RBBP9 inh conf – human RBBP9 inhibitors, retest, confirmation, biochemical, fluorescence polarization, FP-Rh probe, triplicate; shares compounds with RBBP9 inhibitor; recombinant RBBP9; inhibition, % at 7.94 µM; 36% of 410 active;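 active means inhibition above the hit cutoff derived for the primary screen, cut at about 15% in these data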
A number is an active result; i = inactive; nt = no result shown. Most compounds without a hit are left out; they make up all but 2.7% or so of the library.

SMILES	p97 ATPase inh	RBBP9 inhibitor	TNF death inh	Wee1 degr inh	L929 necroptosis	M18AAP inhibitor	RBBP9 inh conf
CC(Cn1cnc2ccccc21)C(=O)O (centres undefined)	i	14.5	i	i	i	i	i
CCCS(=O)(=O)Nc1ccc2cn[nH]c2c1	i	17	i	i	i	i	i
CC[n+]1c(C=C2C=C(C)OC(C)=C2)sc2ccccc21	i	i	i	i	i	i	nt
O=C(CSc1nc(-c2ccccc2)cc(=O)[nH]1)N1CCc2ccccc21	i	16	i	i	i	i	i
COc1ccc(-c2ccc(NS(=O)(=O)c3cc([N+](=O)[O-])c(C)c([N+](=O)[O-])c3)cc2)nn1	nt	nt	nt	nt	nt	i	nt
CC(=O)NC(c1ccccc1)c1c(O)ccc2ccccc12 (centres undefined)	i	16	i	i	i	i	17
O=[N+]([O-])c1cccc(-c2ccc(C(=S)N3CCOCC3)o2)c1	i	i	i	i	i	i	nt
CN(CC(=O)Nc1cccc(F)c1)CC(=O)Nc1ccccc1Oc1ccccc1	nt	nt	nt	nt	nt	i	nt
C=CCn1c(Cc2c[nH]c3ccccc23)n[nH]c1=S	i	i	i	i	i	i	nt
CCOc1ccccc1NC(=O)CSc1nnc2ccc(-c3cccnc3)nn12	i	15	i	i	i	i	i
CNS(=O)(=O)c1cc(Nc2ncnc3sccc23)ccc1C	nt	nt	nt	nt	nt	i	nt
COc1ccccc1NC(=O)c1cc2cc(Br)ccc2cc1O	i	18.8	i	i	i	i	29.9
CC(=O)c1cccc(N(C(=O)CNC(=O)c2ccco2)C(C(=O)NC2CCCC2)c2ccncc2)c1 (centres undefined)	nt	nt	nt	nt	nt	i	nt
CCn1c(CSc2nccn2C)nc2cc(C(=O)O)ccc21	i	15	i	i	i	i	17
CC(C)OCCCNC(=O)C(NS(=O)(=O)c1ccc2c(c1)c(=O)n(C)c(=O)n2C)c1ccccc1 (centres undefined)	i	i	i	i	i	i	nt
FC(F)(F)c1ccc(-c2nnc(-c3ccccn3)c(-c3ccccn3)n2)nc1	i	17	i	i	i	i	i
O=C1CC(C(=O)N2CCc3ccccc32)CN1c1ccc(F)cc1 (centres undefined)	nt	nt	nt	nt	nt	i	nt
COc1c(O)cc2oc(-c3ccc(O)cc3)cc(=O)c2c1O	nt	nt	i	nt	i	nt	nt
COc1ccc(O)c(C=Nc2cc(NC(C)=O)c(Cl)cc2Cl)c1	i	15	i	i	i	i	i
CC(=O)Nc1ccc(C(=O)CN2C(=O)CSC2=O)cc1	nt	nt	nt	nt	nt	i	nt
CCOc1ccc(S(=O)(=O)Nc2ccc(Cl)cn2)c(C)c1C	i	16.9	i	i	i	i	i
O=C(CN1CCN(C(c2ccccc2)c2ccccc2)CC1)NCc1ccccc1	i	14.4	i	i	i	i	i
Cc1noc(C)c1S(=O)(=O)Nc1ccc(C(=O)N2CCC(C)CC2)cc1	i	18	i	i	i	i	i
C=CCSc1nnc2c(n1)OC(C)=Nc1ccc(Br)cc1-2	i	i	i	i	i	i	nt
Cc1[nH]c2ccccc2c1C(=O)COC(=O)c1ccc[n+]([O-])c1	i	15.8	i	i	i	i	i
COc1cccc2c(SCC(=O)N/N=C/c3ccccc3)cc(C)nc12	i	i	i	i	i	i	nt
NC(=O)c1nsc(C(=O)N(CC(=O)NCc2ccccc2)c2ccc(F)cc2)c1N	nt	nt	nt	nt	nt	i	nt
COc1ccc(Cc2noc(CN3CCCN(C4Cc5ccccc5C4)CC3)n2)cc1OC	i	i	i	i	i	i	nt
